The assay deals with T1, Interstitial collagenase (Homo sapiens, UniProt P03956).
T1 sequence (P03956 whole entry): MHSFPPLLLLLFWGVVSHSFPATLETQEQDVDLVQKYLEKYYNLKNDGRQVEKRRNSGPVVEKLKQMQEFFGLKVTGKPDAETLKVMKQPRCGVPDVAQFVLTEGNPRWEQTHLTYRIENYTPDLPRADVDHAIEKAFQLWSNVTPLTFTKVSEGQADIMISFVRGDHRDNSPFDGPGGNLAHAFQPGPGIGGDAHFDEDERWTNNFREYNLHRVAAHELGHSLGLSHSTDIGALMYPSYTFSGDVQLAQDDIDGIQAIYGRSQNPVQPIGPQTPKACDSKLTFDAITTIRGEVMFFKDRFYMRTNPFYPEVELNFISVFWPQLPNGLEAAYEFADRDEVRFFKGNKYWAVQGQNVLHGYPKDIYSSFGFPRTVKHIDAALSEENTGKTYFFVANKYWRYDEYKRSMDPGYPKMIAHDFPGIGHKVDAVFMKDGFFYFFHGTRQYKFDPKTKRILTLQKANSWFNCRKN
The assay can be described thus: Inhibition of degradation of radiolabeled rat skin type I collagen by semipurified human lung fibroblast collagenase. The method in brief:
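Collagenase from WI-38 human lung fibroblast culture supernatants, trypsin-activated and semipurified. Substrate was 3H- or 14C-acetylated rat skin type I collagen, 100 μg/tube, added at 4 °C. Enzyme amount set to degrade 70% of collagen. Compounds were dissolved in MeOH by sonication and serially diluted. Incubation ran 1000 min at 37 °C, then centrifugation at 4 °C. Supernatant soluble peptides were scintillation counted.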

The values that follow come from ChEMBL document CHEMBL1127489, “Synthesis of novel N-phosphonoalkyl dipeptide inhibitors of human collagenase” (J Med Chem, 1994).

Compound `CC[C@H](N[C@@H](CC(C)C)C(=O)N[C@@H](CCCCN)C(=O)NC)P(=O)(O)O` registered a concentration for half-maximal inhibition (IC50) of 4320 nM.

The compound `CC[C@H](N[C@@H](CC(C)C)C(=O)N[C@@H](CCCNC(=N)N)C(=O)NC)P(=O)(O)O` gave an IC50 of 290 nM.

As for `CNC(=O)[C@H](Cc1ccc(OC)cc1)NC(=O)[C@H](CC(C)C)N[C@H](C)P(=O)(O)O`, the IC50 was 260 nM.

The compound `CNC(=O)[C@H](Cc1ccc(OC)cc1)NC(=O)C(CC(C)C)NC(CC(C)C)P(=O)(O)O` (stereo not given in full) displayed a half-maximal inhibitory concentration (IC50) of 2900 nM.

Regarding `CC[C@H](N[C@@H](CC(C)C)C(=O)N[C@@H](Cn1cccn1)C(=O)NC)P(=O)(O)O`, the IC50 was 760 nM.

As for `CC[C@H](N[C@H](CC(C)C)C(=O)N[C@@H](Cc1ccccc1)C(=O)NC)P(=O)(O)O`, the IC50 was above 10000 nM.

Turning to `CC[C@H](N[C@H](CC(C)C)C(=O)N[C@@H](Cc1ccc(OC)cc1)C(=O)NC)P(=O)(O)O`, the IC50 turned out to be 15600 nM.

`CCC(NC(CC(C)C)C(=O)N[C@@H](Cc1ccc(OC)cc1)C(=O)NC)[PH](=O)O` (stereo not given in full) displayed a concentration for half-maximal inhibition (IC50) above 100000 nM.

As to `CNC(=O)[C@H](Cc1ccc(OC)cc1)NC(=O)[C@H](CC(C)C)N[C@@H](CCNC(=O)OCc1ccccc1)C(=O)O`, the 50% inhibitory concentration (IC50) came to 350 nM.

Compound `CC[C@@H](N[C@@H](CC(C)C)C(=O)N[C@@H](Cc1ccccc1)C(=O)NC)P(=O)(O)O` gave an IC50 of 240 nM.

`CC[C@@H](N[C@H](CC(C)C)C(=O)N[C@@H](Cc1ccccc1)C(=O)NC)P(=O)(O)O` came in with an IC50 above 10000 nM.

`CCCC(NC(CC(C)C)C(=O)N[C@@H](Cc1ccc(OC)cc1)C(=O)NC)P(=O)(O)O` (stereo not given in full) returned a concentration for half-maximal inhibition (IC50) of 15700 nM.

Compound `CNC(=O)[C@H](Cc1ccc(OC)cc1)NC(=O)[C@H](CC(C)C)N[C@@H](C)P(=O)(O)O` yielded a half-maximal inhibitory concentration (IC50) of 520 nM.

Compound `CNC(=O)[C@H](Cc1ccccc1)NC(=O)[C@H](CC(C)C)N[C@H](CCc1ccccc1)P(=O)(O)O` displayed an IC50 of 1820 nM.

In turn, `CCCCC(NC(CC(C)C)C(=O)N[C@@H](Cc1ccc(OC)cc1)C(=O)NC)P(=O)(O)O` (stereo not given in full) showed a 50% inhibitory concentration (IC50) of 41200 nM.

`CNC(=O)CP(=O)(O)C[C@@H](CC(C)C)C(=O)N[C@@H](Cc1ccc(OC)cc1)C(=O)NC`: the IC50 turned out to be 37000 nM.

`CC[C@@H](N[C@@H](CC(C)C)C(=O)N[C@@H](Cc1ccc(OC)cc1)C(=O)NC)P(=O)(O)O` gave an IC50 of 300 nM.

Regarding `CC[C@H](N[C@@H](CC(C)C)C(=O)N[C@@H](Cc1nc2ccccc2[nH]1)C(=O)NC)P(=O)(O)O`, it took 150 nM to reach half-maximal inhibition (IC50).

Consider `CNC(=O)[C@H](Cc1ccc(OC)cc1)NC(=O)C(CC(C)C)NC(C)P(C)(=O)O` (stereo not given in full), for which the IC50 was above 100000 nM.

Regarding `CNC(=O)[C@H](Cc1ccccc1)NC(=O)[C@H](CC(C)C)N[C@@H](CCc1ccccc1)P(=O)(O)O`, it took 400 nM to reach half-maximal inhibition (IC50).

With `CC[C@H](N[C@@H](CC(C)C)C(=O)N[C@@H](Cc1ccc(OC)cc1)C(=O)NC)P(=O)(O)O`, the IC50 worked out at 470 nM.

As to `CC[C@@H](N[C@@H](CC(C)C)C(=O)N[C@@H](CCCCN)C(=O)NC)P(=O)(O)O`, the midpoint of inhibition, the IC50, lay at 740 nM.

On to `CC[C@H](N[C@@H](CC(C)C)C(=O)N[C@@H](CC(=O)NCCN1CCCC1)C(=O)NC)P(=O)(O)O`, for which inhibition was half-maximal at 1360 nM (IC50).

The compound `CNC(=O)[C@H](Cc1ccc(OC)cc1)NC(=O)C(CC(C)C)NC(C(C)C)P(=O)(O)O` (stereo not given in full) yielded a concentration for half-maximal inhibition (IC50) of 2900 nM.

With `CNC(=O)[C@H](Cc1ccc(OC)cc1)NC(=O)[C@H](CC(C)C)N[C@H](C)C(=O)O`, the IC50 is above 10000 nM.

As to `CC[C@H](N[C@@H](CC(C)C)C(=O)N[C@@H](CCCN(C)C)C(=O)NC)P(=O)(O)O`, the concentration for half-maximal inhibition (IC50) stood at 490 nM.

In turn, `CC[C@H](N[C@@H](CC(C)C)C(=O)N[C@@H](Cc1c[nH]c2ccccc12)C(=O)NC)P(=O)(O)O` yielded an IC50 of 50 nM.

For the compound `CC[C@H](N[C@@H](CC(C)C)C(=O)N[C@@H](Cc1ccccc1)C(=O)NC)P(=O)(O)O`, the half-inhibitory concentration (IC50) was found to be 230 nM.

In the case of `CNC(=O)[C@H](Cc1ccccc1)NC(=O)[C@H](CC(C)C)N[C@@H](CC(C)C)P(=O)(O)O`, inhibition was half-maximal at 1560 nM (IC50).

As for `CC[C@@H](N[C@H](CC(C)C)C(=O)N[C@@H](Cc1ccc(OC)cc1)C(=O)NC)P(=O)(O)O`, the IC50 is 39300 nM.
